The test system of data set [1] is MCF-10A non-tumorigenic human breast epithelial cell line. The experiment in a line: MTT anti-proliferative assay on MCF-10A. In kind it is cell-based. Particulars: read-out: IC50, MCF-10A. In general terms: Tetrazolium assays rely on reduction of a dye to a coloured formazan, in cell work by metabolically active cells.
A further data set has as its system MCF-7. Kind of data set: ROS production. The format is cell-based, human. As to conditions: MCF-7, 72 h.
In data set [2] the test system is MCF-7 breast cancer cell line. Particulars: cited from earlier work; for IC50: read-out: IC50, MCF-7, MTT assay, 72 h drug exposure.
The subject of data set [3] is HT-29 colon cancer cell line. As to conditions: read-out: IC50, HT-29; MTT assay, 72 h drug exposure; cited from earlier work.
The conditions of data set [4]: CH3CN, vs Ag/AgCl, cited from earlier work.
For data set [5], the system named is MCF-7 cells. Kind of data set: Cytokinesis-block micronucleus assay. As to conditions: for % Binucleated cells (Mitotic rate) / Micronucleus (MNi) (mean ± SD): 72 h treatment; for % Binucleated cells (Mitotic rate): MCF-7, mean (SD); for increase in micronucleus forming activity compared to control (untreated cells): MCF-7; for Micronucleus (MNi) (mean ± SD): micronucleated cells in 500 binucleated MCF-7 cells.

In data set [6] the test system is HT-29 colon cancer cell line. Kind of data set: MTT anti-proliferative assay on HT-29. The format is cell-based, human. As to conditions: read-out: IC50, HT-29.
Data set [7] deals with MCF-7 breast cancer cell line. Kind of data set: MTT anti-proliferative assay on MCF-7. In kind it is cell-based, human. As to conditions: read-out: IC50, MCF-7.
In data set [8] the test system is MCF-10A non-tumorigenic human breast epithelial cell line. Particulars: cited from earlier work.
Data set [9] deals with MCF-7 cells. As to conditions: ref 35 (Yared et al.); cited from earlier work.
Data set [10] in a line: Cyclic voltammetry in CH3CN. The format is physicochemical. Particulars: 0.1 M [NBu4n]PF6, 100 mV/s, vs Ag/AgCl. Put shortly:
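Test compound dissolved at 2 × 10⁻³ M in deoxygenated CH3CN with 0.1 M [NBuⁿ₄]PF₆ as supporting electrolyte; cyclic voltammograms recorded on these solutions.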

Data set [11] relates to MCF-7 cells.
Setting [12] is: MTT assay, 72 h drug exposure, SD in parenthesis.
Where [13] appears, read: ref 13. Dalton Trans. 40 (2011) 9557–9565.
[14] abbreviates: ref 14. J. Organometal. Chem 749 (2014) 204–214.

Structures are written as SMILES. Read-outs that look alike come from different tables or passages of the source. Marks after values point to notes of the source that are not given here.

What is called IC50 is the point on the concentration scale where inhibition reaches its midpoint.

`C[C@]12CC[C@@H]3c4ccc(OC(=O)[c-]5cccc5)cc4CC[C@H]3[C@@H]1CC[C@@H]2O.[Fe+2].c1cc[cH-]c1` [Fc-CO2-estradiol, ferrocenoyl 17β-hydroxy-estra-1,3,5(10)-trien-3-olate]: the IC50 in data set [1] (setting [12]) was determined as 119 µM. In addition, the “ROS production (in words)” value in the data set on MCF-7 is recorded as “significant increase”. In [2], the IC50 was 9 µM. In addition, in data set [3], the half-maximal inhibitory concentration (IC50) is 24.4 µM. Further, in [4] (setting [13]), the E1/2 was 756 mV, the Epa was 801 mV, the Epc is reported as 711 mV and the ΔE is listed as 90 mV. Moreover, in the data set with MCF-7 cells [5] (0.01 μM), the “% Binucleated cells (Mitotic rate)” value is 33 (2) ^* % and the “increase in micronucleus forming activity compared to control (untreated cells)” value (“increase … (untreated cells)” below) worked out at 3 fold. In the data set with MCF-7 cells [5] (0.1 μM), the “% Binucleated cells (Mitotic rate)” value was 39 (9) ^* %, the “Micronucleus (MNi) (mean ± SD)” value came to 25 and the “increase … (untreated cells)” value came to 4 fold. Moreover, in the data set on MCF-7 cells [5] (1 μM), the “% Binucleated cells (Mitotic rate)” value is 34 (9) ^* %, the “Micronucleus (MNi) (mean ± SD)” value was found to be 29 and the “increase … (untreated cells)” value was found to be 4 fold. In addition, the “increase in micronucleus-forming activity” value in the data set on MCF-7 cells [5] (concentration near IC50, MCF-7) is “up to 4 fold”.

Turning to `O=C(O)[c-]1cccc1.O=C(O)[c-]1cccc1.[Fe+2]` [1-1′ferrocenedicarboxilic acid], in data set [6] (setting [12]), the IC50 was 410 µM.

Take `O=C(O)Cc1ccc[cH-]1.[Fe+2].c1cc[cH-]c1` [Ferroceneacetic acid]: the IC50 worked out at 590 µM in data set [7] (setting [12]), 86 µM in data set [1] (setting [12]) and 253 µM in data set [6] (setting [12]).

As for `O=C(Oc1ccc(Br)cc1)[c-]1cccc1.[Fe+2].c1cc[cH-]c1` [Fc-CO2-Ph-4-Br, 4-bromophenyl ferrocenecarboxylate], the IC50 in data set [2] is 9.2 µM. Also, the IC50 in data set [8] (read-out: IC50, MCF-10A, MTT assay, 72 h drug exposure) is 353 µM. Besides, the concentration for half-maximal inhibition (IC50) in [3] is 24 µM. In [4] (setting [14]), the E1/2 is recorded as 532 mV, the Epa is listed as 580 mV, the Epc is 484 mV and the ΔE is given as 96 mV.

Turning to `C[C@]12CC[C@@H]3c4ccc(O)cc4CC[C@H]3[C@@H]1CC[C@@H]2O` [β-estradiol], the “increase in the micronucleus-forming activity” value in the data set on MCF-7 cells [9] is 3 fold.

With `O=C(Oc1ccc(-n2cccc2)cc1)[c-]1cccc1.[Fe+2].c1cc[cH-]c1` [Fc-CO2-Ph-4-Py, 4-(1H-pyrrol-1-yl)phenyl ferrocenecarboxylate], the “anti-proliferative activity (in words)” value in data set [2] (hormone-dependent breast cancer cell line MCF-7) and in data set [8] (non-tumorigenic human breast epithelial cell line MCF-10A) was “high anti-proliferative activity” each time.

Regarding `O=C(Oc1ccc(-n2cccc2)cc1)[c-]1cccc1.O=C(Oc1ccc(-n2cccc2)cc1)[c-]1cccc1.[Fe+2]` [Fc-(CO2-Ph-4-Py)2, 1,1′-4-(1H-pyrrol-1-yl)phenyl ferrocenedicarboxylate], in data set [7] (setting [12]), the IC50 came out at 45.5 µM. In data set [1] (setting [12]), the IC50 worked out at 298 µM. In data set [6] (setting [12]), the concentration for half-maximal inhibition (IC50) is 189 µM. In data set [10], the E1/2 was found to be 910 mV, the Epa stood at 958 mV, the Epc is 862 mV and the ΔE was 96 mV. Further, in the data set with MCF-7, the “ROS production (in words)” value is listed as “significant increase”. Besides, in the data set on MCF-7 cells [11], the “Micronucleus (MNi) (mean ± SD)” value is on record as 15 (1) ^**, the “increase … (untreated cells)” value is “up to 5 fold” and the “increase in micronucleus-forming activity” value is listed as “up to 5 fold”. Further, the “% Binucleated cells (Mitotic rate)” value in the data set with MCF-7 cells [5] (0.1 μM) is 18 (7) ^* %. Besides, the “% Binucleated cells (Mitotic rate)” value with MCF-7 cells [5] (1 μM) is 33 (13) ^* %. Further, the “% Binucleated cells (Mitotic rate)” value in the data set with MCF-7 cells [5] (10 μM) is listed as 25 (6) ^* %.

`F[B-](F)(F)F.[Fe+3].c1cc[cH-]c1.c1cc[cH-]c1` [Ferricenium tetrafluoroborate]: the IC50 in [2] is 150 µM; in [3], 180 µM.

Regarding `[Fe+2].c1cc[cH-]c1.c1cc[cH-]c1` [Fc/Fc^+, ferrocene], in data set [10], the E1/2 amounted to 454 mV, the Epa came out at 494 mV, the Epc is 414 mV and the ΔE was 80 mV.

Take `COS(C)(=O)=O` [MMS, methyl methane sulphonate]: in the data set with MCF-7 cells [5] (94.4 μM), the “% Binucleated cells (Mitotic rate)” value is 28 (3) ^* % and the “Micronucleus (MNi) (mean ± SD)” value is listed as 62 (6) ^***.

As for `Oc1ccc(-n2cccc2)cc1` [4-(1H-pyrrol-1yl)phenol], the IC50 in data set [7] (Homo sapiens, MCF7, 72 h) came out at 249 µM; in data set [1] (Homo sapiens, MCF-10A, 72 h), 553 µM; in data set [6] (Homo sapiens, HT-29, 72 h), 211 µM.

The record behind these values is article PMC4330091 (Bioorganic & medicinal chemistry, 2014).
